Activity calls are given as the source filed them. No cut-off for these calls is given here.
How the values were obtained:
OVCAR-8 [1] = assay: Cytotoxicity against human OVCAR8 cells assessed as cell growth at 10 uM after 48 hrs by sulforhodamine B assay; format: functional; conditions: OVCAR-8, 48 h, read-out: Activity
UACC-62 = assay: Cytotoxicity against human UACC62 cells assessed as cell growth at 0.001 uM after 48 hrs by sulforhodamine B assay; format: functional; conditions: UACC-62, 48 h, read-out: Activity
786-0 = assay: Cytotoxicity against human 786-0 cells assessed as cell growth at 10 uM after 48 hrs by sulforhodamine B assay; format: functional; conditions: 786-0, 48 h, read-out: Activity
In short: (§1)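 Cells grown in RPMI 1640 with 5% FBS and 2 mM L-glutamine, seeded at 5,000–40,000 cells/well by doubling time. Time-zero plates TCA-fixed after 24 h. Five concentrations (10-fold or half-log dilutions from DMSO stock) added; 48 h at 37 °C, 5% CO2. Cold TCA fixation (final 10%, 60 min, 4 °C), 0.4% SRB stain, dye solubilized in 10 mM trizma base, A515.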

HCT-15 = assay: Cytotoxicity against human HCT15 cells assessed as cell growth at 0.01 uM after 48 hrs by sulforhodamine B assay; format: functional; conditions: HCT-15, 48 h, read-out: Activity
HOP-62 = assay: Growth inhibition of human HOP62 cells after 48 hrs by sulforhodamine B assay; format: functional, cell-based; conditions: HOP-62, 48 h; for CC50: read-out: LC50 (the source's name)
In short: (§2)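 Cells grown in RPMI 1640 with 5% FBS and 2 mM L-glutamine, seeded at 5,000–40,000 cells/well according to doubling time. After 24 h, time-zero plates are TCA-fixed. Five concentrations (10-fold or ½log dilutions, DMSO stocks) are applied for 48 h at 37 °C, 5% CO₂. Cells are TCA-fixed, SRB-stained and read at 515 nm. IC₅₀ is taken from [(Ti−Tz)/(C−Tz)]×100 = 50.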

SNB-19 = assay: Cytotoxicity against human SNB19 cells assessed as cell growth at 0.01 uM after 48 hrs by sulforhodamine B assay; format: functional; conditions: SNB-19, 48 h, read-out: Activity
SK-MEL-5 = assay: Cytotoxicity against human SK-MEL-5 cells assessed as cell growth at 0.001 uM after 48 hrs by sulforhodamine B assay; format: functional; conditions: SK-MEL-5, 48 h, read-out: Activity
M14 = assay: Growth inhibition of human M14 cells after 48 hrs by sulforhodamine B assay; format: functional, cell-based; conditions: for CC50: read-out: LC50 (the source's name); in short: as §2
LOX IMVI [2] = assay: Cytotoxicity against human LOXIMVI cells assessed as cell growth at 0.01 uM after 48 hrs by sulforhodamine B assay; format: functional; conditions: read-out: Activity
LOX IMVI [3] = assay: Growth inhibition of human LOXIMVI cells after 48 hrs by sulforhodamine B assay; format: functional, cell-based; conditions: for CC50: read-out: LC50 (the source's name); in short: as §2
SF-268 [4] = assay: Cytotoxicity against human SF268 cells assessed as cell growth at 100 nM after 48 hrs by sulforhodamine B assay; format: functional; conditions: SF-268, 48 h, read-out: Activity
NCI-H322M = assay: Cytotoxicity against human NCI-H322M cells assessed as cell growth at 0.001 uM after 48 hrs by sulforhodamine B assay; format: functional; conditions: read-out: Activity
COLO 205 = assay: Cytotoxicity against human COLO205 cells assessed as cell growth at 0.01 uM after 48 hrs by sulforhodamine B assay; format: functional; conditions: COLO 205, 48 h, read-out: Activity; in short: as §1
Malme-3M = assay: Cytotoxicity against human MALME-3M cells assessed as cell growth at 0.001 uM after 48 hrs by sulforhodamine B assay; format: functional; conditions: read-out: Activity
SW-620 [5] = assay: Cytotoxicity against human SW620 cells assessed as cell growth at 100 nM after 48 hrs by sulforhodamine B assay; format: functional; conditions: SW-620, 48 h, read-out: Activity
ACHN = assay: Cytotoxicity against human ACHN cells assessed as cell growth at 100 nM after 48 hrs by sulforhodamine B assay; format: functional; conditions: read-out: Activity; in short: as §1
TK-10 = assay: Cytotoxicity against human TK10 cells assessed as cell growth at 10 uM after 48 hrs by sulforhodamine B assay; format: functional; conditions: TK-10, 48 h, read-out: Activity
[6] = Cytotoxicity against human Hs 578T cells assessed as cell growth at 0.01 uM after 48 hrs by sulforhodamine B assay; format: functional; conditions: read-out: Activity
SW-620 [7] = assay: Cytotoxicity against human SW620 cells assessed as cell growth at 0.01 uM after 48 hrs by sulforhodamine B assay; format: functional; conditions: SW-620, 48 h, read-out: Activity
A498 = assay: Growth inhibition of human A498 cells after 48 hrs by sulforhodamine B assay; format: functional, cell-based; conditions: A498, 48 h; for CC50: read-out: LC50 (the source's name)
In short: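 Five-dose SRB assay. Cells in RPMI 1640 with 5% FBS and 2 mM L-glutamine were seeded at 5,000–40,000 cells/well, with a TCA-fixed time-zero plate (Tz) taken at 24 h. Compound stocks were in DMSO, serially diluted 10-fold or ½-log to five concentrations, and incubated 48 h at 37 °C. Plates were stained with SRB and read at 515 nm. IC₅₀ was taken where [(Ti−Tz)/(C−Tz)]×100 = 50.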

MDA-MB-468 = assay: Growth inhibition of human MDA-MB-468 cells after 48 hrs by sulforhodamine B assay; format: functional, cell-based; conditions: MDA-MB-468, 48 h; in short: as §2
SK-OV-3 = assay: Cytotoxicity against human SKOV3 cells assessed as cell growth at 0.001 uM after 48 hrs by sulforhodamine B assay; format: functional; conditions: SK-OV-3, 48 h, read-out: Activity
OVCAR-8 [8] = assay: Cytotoxicity against human OVCAR8 cells assessed as cell growth at 0.01 uM after 48 hrs by sulforhodamine B assay; format: functional; conditions: OVCAR-8, 48 h, read-out: Activity
CAKI-1 = assay: Cytotoxicity against human Caki1 cells assessed as cell growth at 1 uM after 48 hrs by sulforhodamine B assay; format: functional; conditions: CAKI-1, 48 h, read-out: Activity; in short: as §1
SF-268 [9] = assay: Growth inhibition of human SF268 cells after 48 hrs by sulforhodamine B assay; format: functional, cell-based; conditions: SF-268, 48 h; for CC50: read-out: LC50 (the source's name); in short: as §2
OVCAR-5 = assay: Cytotoxicity against human OVCAR5 cells assessed as cell growth at 0.001 uM after 48 hrs by sulforhodamine B assay; format: functional; conditions: OVCAR-5, 48 h, read-out: Activity
UO-31 = assay: Cytotoxicity against human UO31 cells assessed as cell growth at 100 nM after 48 hrs by sulforhodamine B assay; format: functional; conditions: UO-31, 48 h, read-out: Activity
SNB-75 = assay: Cytotoxicity against human SNB75 cells assessed as cell growth at 0.01 uM after 48 hrs by sulforhodamine B assay; format: functional; conditions: SNB-75, 48 h, read-out: Activity
OVCAR-4 = assay: Cytotoxicity against human OVCAR4 cells assessed as cell growth at 100 nM after 48 hrs by sulforhodamine B assay; format: functional; conditions: OVCAR-4, 48 h, read-out: Activity

CC(=O)c1ccccc1-c1ccc(-c2ccnc(NC(=O)Nc3cc(N4CCOCC4)cc(C(F)(F)F)c3)n2)cn1 showed a growth at 10 µM (OVCAR-8 [1]) of 53%, a growth at 0.001 µM (UACC-62) of 94% and a growth at 10 µM (786-0) of 10%. The growth at 0.01 µM (HCT-15) was 98%, the GI50 (HOP-62) was greater than 100 µM and the IC50 (HOP-62) was 4.29 µM. The TGI (HOP-62) was greater than 100 µM, the CC50 (HOP-62) was greater than 100 µM and the growth at 0.01 µM (SNB-19) was 98%. It also gave a growth at 0.001 µM (SK-MEL-5) of 99%, a TGI (M14; Homo sapiens, M14, 48 h) greater than 100 µM and a CC50 (M14; Homo sapiens, M14, 48 h) greater than 100 µM. For the same molecule, the IC50 (M14; m14) was “Not Active”, the growth at 0.01 µM (LOX IMVI [2]) was 106% and the GI50 (LOX IMVI [3]) was 34.9 µM. The IC50 (LOX IMVI [3]) was greater than 100 µM, the TGI (LOX IMVI [3]) was greater than 100 µM and the CC50 (LOX IMVI [3]) was greater than 100 µM. For the same molecule, the growth at 0.1 µM (SF-268 [4]) was 90%, the growth at 0.001 µM (NCI-H322M) was 101% and the growth at 0.01 µM (COLO 205) was 114%. For the same molecule, the growth at 0.001 µM (Malme-3M) was 94%, the growth at 0.1 µM (SW-620 [5]) was 93% and the growth at 0.1 µM (ACHN) was 91%. It also gave a growth at 10 µM (TK-10) of 27%, a growth at 0.01 µM [6] of 101% and a growth at 0.01 µM (SW-620 [7]) of 106%. The GI50 (A498) was 13 µM, the IC50 (A498) was greater than 100 µM and the TGI (A498) was greater than 100 µM. For the same molecule, the CC50 (A498) was greater than 100 µM, the GI50 (MDA-MB-468) was greater than 100 µM and the IC50 (MDA-MB-468) was greater than 100 µM. For the same molecule, the LC50 (MDA-MB-468) was greater than 100 µM, the TGI (MDA-MB-468) was greater than 100 µM and the growth at 0.001 µM (SK-OV-3) was 111%. For the same molecule, the growth at 0.01 µM (OVCAR-8 [8]) was 93%, the growth at 1 µM (CAKI-1) was 58% and the GI50 (SF-268 [9]) was greater than 100 µM. For the same molecule, the IC50 (SF-268 [9]) was 40.2 µM, the TGI (SF-268 [9]) was greater than 100 µM and the CC50 (SF-268 [9]) was greater than 100 µM. The growth at 0.001 µM (OVCAR-5) was 94%, the growth at 0.1 µM (UO-31) was 80% and the growth at 0.01 µM (SNB-75) was 100%. It also gave a growth at 0.1 µM (OVCAR-4) of 92%.

In the case of CC(=O)Nc1cccc(-c2ccc(-c3ccnc(NC(=O)Nc4cc(C(F)(F)F)cc(C(F)(F)F)c4)n3)cn2)c1.Cl, the growth at 10 µM (OVCAR-8 [1]) is reported as -84%, the growth at 0.001 µM (UACC-62) is reported as 93% and the growth at 10 µM (786-0) is reported as 100%. For the same molecule, the growth at 0.01 µM (HCT-15) was 91%, the GI50 (HOP-62) was 4.88 µM and the IC50 (HOP-62) was 4.88 µM. The TGI (HOP-62) was 26.8 µM, the CC50 (HOP-62) was greater than 100 µM and the growth at 0.01 µM (SNB-19) was 96%. It also gave a growth at 0.001 µM (SK-MEL-5) of 96%, a GI50 (M14; Homo sapiens, M14, 48 h) of 1.83 µM and a TGI (M14; Homo sapiens, M14, 48 h) of 3.76 µM. For the same molecule, the IC50 (M14; Homo sapiens, M14, 48 h, read-out: IC50) was 1.83 µM, the CC50 (M14; Homo sapiens, M14, 48 h) was 7.74 µM and the growth at 0.01 µM (LOX IMVI [2]) was 86%. The GI50 (LOX IMVI [3]) was 1.79 µM, the IC50 (LOX IMVI [3]) was 1.79 µM and the TGI (LOX IMVI [3]) was “inactive”. For the same molecule, the CC50 (LOX IMVI [3]) was greater than 100 µM, the growth at 0.1 µM (SF-268 [4]) was 93% and the growth at 0.001 µM (NCI-H322M) was 91%. It also gave a growth at 0.01 µM (COLO 205) of 100%, a growth at 0.001 µM (Malme-3M) of 92% and a growth at 0.1 µM (SW-620 [5]) of 97%. For the same molecule, the growth at 0.1 µM (ACHN) was 93%, the growth at 10 µM (TK-10) was -54% and the growth at 0.01 µM [6] was 99%. The growth at 0.01 µM (SW-620 [7]) was 95%, the GI50 (A498) was 6.13 µM and the IC50 (A498) was 6.13 µM. It also gave a TGI (A498) of 22.2 µM, a CC50 (A498) of 59.2 µM and a GI50 (MDA-MB-468) of 0.837 µM. The IC50 (MDA-MB-468) was 0.837 µM, the LC50 (MDA-MB-468) was 5.85 µM and the TGI (MDA-MB-468) was 2.35 µM. It also gave a growth at 0.001 µM (SK-OV-3) of 103%, a growth at 0.01 µM (OVCAR-8 [8]) of 96% and a growth at 1 µM (CAKI-1) of -7%. It also gave a GI50 (SF-268 [9]) of 4.92 µM, an IC50 (SF-268 [9]) of 4.92 µM and a TGI (SF-268 [9]) of 23.9 µM. For the same molecule, the CC50 (SF-268 [9]) was 98.7 µM, the growth at 0.001 µM (OVCAR-5) was 97% and the growth at 0.1 µM (UO-31) was 70%. It also gave a growth at 0.01 µM (SNB-75) of 71% and a growth at 0.1 µM (OVCAR-4) of 61%.

From ChEMBL document CHEMBL1165943, “Design and synthesis of new anticancer pyrimidines with multiple-kinase inhibitory effect” (Bioorg Med Chem, 2010)
